Measurements taken from ChEMBL document CHEMBL5649170, “Sustained microglial depletion with CSF1R inhibitor impairs parenchymal plaque development in an Alzheimer's disease model” (Nat Commun, 2019).
Activity calls are given as the source filed them. The calls are words filed in the database; no cut-off is given here.

Experiments:
[1] = molecular target: Ribosomal protein S6 kinase alpha-2 (Homo sapiens, UniProt Q15349); assay: Inhibition of RPS6KA2 (unknown origin)
[2] = molecular target: Serine/threonine-protein kinase MRCK beta (Homo sapiens, UniProt Q9Y5S2); assay: Inhibition of CDC42_BPB (unknown origin)
Chain of Serine/threonine-protein kinase MRCK beta (Q9Y5S2 whole entry): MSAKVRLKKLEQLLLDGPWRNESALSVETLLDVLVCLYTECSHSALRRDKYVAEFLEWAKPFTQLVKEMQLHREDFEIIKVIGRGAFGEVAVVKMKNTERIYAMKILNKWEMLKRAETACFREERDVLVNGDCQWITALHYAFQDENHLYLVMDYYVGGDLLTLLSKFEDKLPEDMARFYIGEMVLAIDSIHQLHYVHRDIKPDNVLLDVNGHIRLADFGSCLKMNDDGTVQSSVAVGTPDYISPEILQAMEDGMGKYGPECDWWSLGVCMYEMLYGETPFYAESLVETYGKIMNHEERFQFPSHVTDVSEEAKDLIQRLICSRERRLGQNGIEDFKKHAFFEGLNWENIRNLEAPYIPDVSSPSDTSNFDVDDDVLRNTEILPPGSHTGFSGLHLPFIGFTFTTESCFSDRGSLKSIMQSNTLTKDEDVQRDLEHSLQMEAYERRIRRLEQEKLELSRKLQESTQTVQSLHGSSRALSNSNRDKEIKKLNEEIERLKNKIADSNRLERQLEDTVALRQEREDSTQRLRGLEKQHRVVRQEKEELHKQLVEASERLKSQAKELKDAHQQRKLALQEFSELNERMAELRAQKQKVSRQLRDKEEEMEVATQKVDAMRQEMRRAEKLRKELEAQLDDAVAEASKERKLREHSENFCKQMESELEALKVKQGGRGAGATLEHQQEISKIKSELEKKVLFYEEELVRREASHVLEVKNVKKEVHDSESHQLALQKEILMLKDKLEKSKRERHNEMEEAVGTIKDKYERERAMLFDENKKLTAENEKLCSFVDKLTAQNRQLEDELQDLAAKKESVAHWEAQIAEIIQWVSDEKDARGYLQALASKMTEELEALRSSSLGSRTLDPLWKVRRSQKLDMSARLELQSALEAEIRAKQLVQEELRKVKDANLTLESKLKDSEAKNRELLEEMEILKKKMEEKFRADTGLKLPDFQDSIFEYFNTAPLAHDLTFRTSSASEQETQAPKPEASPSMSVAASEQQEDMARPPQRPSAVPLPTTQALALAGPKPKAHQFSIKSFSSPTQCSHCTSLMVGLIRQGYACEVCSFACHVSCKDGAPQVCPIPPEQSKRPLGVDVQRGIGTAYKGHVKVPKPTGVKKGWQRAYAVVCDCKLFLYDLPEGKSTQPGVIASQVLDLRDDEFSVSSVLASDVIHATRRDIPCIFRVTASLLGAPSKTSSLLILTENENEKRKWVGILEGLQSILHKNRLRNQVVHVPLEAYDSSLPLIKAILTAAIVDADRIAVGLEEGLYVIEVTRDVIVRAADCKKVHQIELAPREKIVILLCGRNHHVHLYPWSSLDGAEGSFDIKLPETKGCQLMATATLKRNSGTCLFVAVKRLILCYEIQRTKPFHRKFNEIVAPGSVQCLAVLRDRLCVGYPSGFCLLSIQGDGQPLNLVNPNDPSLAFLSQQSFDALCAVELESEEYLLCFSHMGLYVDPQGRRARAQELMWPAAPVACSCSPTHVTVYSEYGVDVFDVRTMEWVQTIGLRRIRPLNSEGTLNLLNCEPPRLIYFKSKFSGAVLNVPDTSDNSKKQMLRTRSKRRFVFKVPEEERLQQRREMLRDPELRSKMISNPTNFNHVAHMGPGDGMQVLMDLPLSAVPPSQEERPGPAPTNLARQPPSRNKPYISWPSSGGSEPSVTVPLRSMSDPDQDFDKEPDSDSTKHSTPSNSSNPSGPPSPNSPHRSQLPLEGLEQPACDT

[3] = tested on: Mus musculus; assay: Antialzheimer activity in 5XFAD mouse assessed as microglial elimination in thalamus at 1200 ppm administered as rodent chow for 10 weeks by Thio-S staining based confocal microscopic analysis; format: functional, organism-based; conditions: route po
How it was run: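 1.5-month-old 5xFAD mice fed 1200 ppm PLX5622 chow for 10 weeks; free-floating sections stained with Thio-S and immunolabeled for IBA1 (5% normal serum/0.2% Triton X-100 block, 60 min); confocal imaging of cortex and thalamus to assess remaining microglia.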

[4] = molecular target: RAC-beta serine/threonine-protein kinase (Homo sapiens, UniProt P31751); assay: Inhibition of AKT2 (unknown origin)
Chain of RAC-beta serine/threonine-protein kinase (P31751 whole entry): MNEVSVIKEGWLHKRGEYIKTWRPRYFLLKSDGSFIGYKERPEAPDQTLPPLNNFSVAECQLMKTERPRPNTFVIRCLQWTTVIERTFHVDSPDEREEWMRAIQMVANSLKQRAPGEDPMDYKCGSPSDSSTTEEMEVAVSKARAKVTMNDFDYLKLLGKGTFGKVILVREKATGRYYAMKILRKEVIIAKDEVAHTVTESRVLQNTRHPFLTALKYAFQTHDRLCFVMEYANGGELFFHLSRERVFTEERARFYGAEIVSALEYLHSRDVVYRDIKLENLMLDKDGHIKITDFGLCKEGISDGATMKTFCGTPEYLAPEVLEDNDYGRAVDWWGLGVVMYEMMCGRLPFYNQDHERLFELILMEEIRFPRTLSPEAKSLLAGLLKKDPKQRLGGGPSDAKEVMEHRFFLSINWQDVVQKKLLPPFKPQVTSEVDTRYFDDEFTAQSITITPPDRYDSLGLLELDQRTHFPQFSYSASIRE

[5] = Toxicity in wildtype mouse assessed as number of closed arm entries at 1200 ppm administered as rodent chow for 10 to 24 weeks by Elevated plus maze test (reference value: 11 to 33); conditions: in vivo, po, time 10-24 weeks
[6] = tested on: Mus musculus; assay: Antialzheimer activity in 5XFAD mouse assessed as iron reactivity by measuring hemosiderin intensity of prussian blue staining in […] cortex at 1200 ppm administered as rodent chow starting from 1.5 months and measured after 7 months by confocal microscopic analysis (reference value: 0.1 to 4.791 a.u.); format: functional; conditions: route po, time 5.5 months, 4015 h
How it was run: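 Wild-type or 5xFAD mice fed PLX5622 (1200 ppm) in AIN-76A chow from 1.5 months of age, examined in 4- and 7-month-old cohorts. Brain sections stained with a Prussian blue kit per kit instructions to detect iron deposits (microbleeds).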

[7] = tested on: Mus musculus; assay: Antialzheimer activity in 5XFAD mouse assessed as number of Iba positive cells per FOV in microglia at 1200 ppm administered as rodent chow for 5 days by DAPI staining based immunolabeling analysis (reference value: 119 to 154); format: functional; conditions: route po, time 5 day
[8] = molecular target: Casein kinase I isoform epsilon (Homo sapiens, UniProt P49674); assay: Inhibition of CSNK1E (unknown origin)
Chain of Casein kinase I isoform epsilon (P49674 whole entry, canonical isoform): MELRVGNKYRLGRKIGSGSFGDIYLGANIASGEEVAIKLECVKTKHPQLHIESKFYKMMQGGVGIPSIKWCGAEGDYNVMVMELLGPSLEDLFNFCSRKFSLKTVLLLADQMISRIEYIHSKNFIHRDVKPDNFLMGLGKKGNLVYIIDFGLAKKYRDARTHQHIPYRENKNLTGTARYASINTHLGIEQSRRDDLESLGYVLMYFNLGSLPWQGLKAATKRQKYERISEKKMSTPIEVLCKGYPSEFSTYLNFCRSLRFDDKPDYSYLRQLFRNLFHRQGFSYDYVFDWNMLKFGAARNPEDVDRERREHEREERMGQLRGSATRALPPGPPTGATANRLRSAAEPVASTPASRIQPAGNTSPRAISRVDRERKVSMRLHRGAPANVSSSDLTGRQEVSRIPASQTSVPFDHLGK

[9] = AUC (0 to 24 hrs) in 5XFAD mouse brain at 1200 ppm administered as rodent chow for 180 days; format: ADME, tissue-based; conditions: route po, time 180 day
[10] = tested on: Mus musculus; assay: Antialzheimer activity in 5XFAD mouse assessed as ApoE immunoreactivity by measuring ApoE intensity of plaque core in thalamus at 1200 ppm administered as rodent chow starting from 1.5 months and measured after 7 months by immunolabeling based confocal microscopic analysis (reference value: 6.13 to 122.68 a.u.); format: functional; conditions: route po, time 5.5 months, 4015 h
[11] = Effect on Hexb gene expression in wild type mouse hippocampus at 1200 ppm administered as rodent chow starting from 1.5 months and measured after 7 months by RNA-Seq analysis (reference value: 42.233 to 43.921 RPKM); format: functional; conditions: route po, time 5.5 months, 4015 h
[12] = Half-life in female rat at 1.13 mg/kg, iv administered as single dose; format: ADME, organism-based; conditions: in vivo
[13] = tested on: Mus musculus; assay: Antialzheimer activity in 5XFAD mouse assessed as reduction in myeloid cell numbers in subiculum at 1200 ppm administered as rodent chow starting from 1.5 months and measured after 7 months by immunolabeling based confocal microscopic analysis relative to control; format: functional; set-up: scale not given: the % may be the effect or the level left; conditions: route po, time 5.5 months, 4015 h
[14] = molecular target: Serine/threonine-protein kinase D3 (Homo sapiens, UniProt O94806); assay: Inhibition of PRKCN (unknown origin)
Chain of Serine/threonine-protein kinase D3 (O94806 whole entry): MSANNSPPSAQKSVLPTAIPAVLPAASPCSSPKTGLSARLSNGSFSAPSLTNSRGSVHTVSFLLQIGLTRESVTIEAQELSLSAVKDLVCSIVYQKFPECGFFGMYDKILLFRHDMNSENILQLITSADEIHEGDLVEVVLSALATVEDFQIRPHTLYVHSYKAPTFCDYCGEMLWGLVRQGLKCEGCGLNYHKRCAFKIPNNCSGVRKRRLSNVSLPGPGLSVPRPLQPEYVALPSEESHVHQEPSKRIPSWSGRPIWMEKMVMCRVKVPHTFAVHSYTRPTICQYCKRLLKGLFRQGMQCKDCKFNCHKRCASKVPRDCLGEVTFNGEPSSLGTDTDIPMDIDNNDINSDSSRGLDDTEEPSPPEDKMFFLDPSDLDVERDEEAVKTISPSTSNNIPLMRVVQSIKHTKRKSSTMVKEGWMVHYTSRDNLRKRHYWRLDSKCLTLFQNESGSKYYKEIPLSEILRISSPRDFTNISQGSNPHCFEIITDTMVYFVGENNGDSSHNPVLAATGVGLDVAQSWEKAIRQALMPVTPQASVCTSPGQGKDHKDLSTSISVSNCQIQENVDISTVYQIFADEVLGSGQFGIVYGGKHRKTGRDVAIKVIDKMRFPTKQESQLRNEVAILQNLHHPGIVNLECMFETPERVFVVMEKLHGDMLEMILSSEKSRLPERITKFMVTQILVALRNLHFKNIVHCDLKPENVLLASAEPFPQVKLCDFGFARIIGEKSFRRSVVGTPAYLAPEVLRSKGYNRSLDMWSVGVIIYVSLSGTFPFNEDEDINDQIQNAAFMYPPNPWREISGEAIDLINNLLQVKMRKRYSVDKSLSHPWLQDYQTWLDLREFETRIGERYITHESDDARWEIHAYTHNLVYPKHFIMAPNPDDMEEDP

[15] = molecular target: T1, Macrophage colony-stimulating factor 1 receptor (Mus musculus) (UniProt P09581); assay: In vivo inhibition of CSF1R in wildtype mouse assessed as number of GFAP positive cell per FOV in […] cortex at 1200 ppm administered as rodent chow for 10 to 24 weeks by immunolabelling based confocal microscopic analysis (reference value: 17 to 92); format: functional; conditions: route po, time 10-24 weeks
T1 sequence (whole entry): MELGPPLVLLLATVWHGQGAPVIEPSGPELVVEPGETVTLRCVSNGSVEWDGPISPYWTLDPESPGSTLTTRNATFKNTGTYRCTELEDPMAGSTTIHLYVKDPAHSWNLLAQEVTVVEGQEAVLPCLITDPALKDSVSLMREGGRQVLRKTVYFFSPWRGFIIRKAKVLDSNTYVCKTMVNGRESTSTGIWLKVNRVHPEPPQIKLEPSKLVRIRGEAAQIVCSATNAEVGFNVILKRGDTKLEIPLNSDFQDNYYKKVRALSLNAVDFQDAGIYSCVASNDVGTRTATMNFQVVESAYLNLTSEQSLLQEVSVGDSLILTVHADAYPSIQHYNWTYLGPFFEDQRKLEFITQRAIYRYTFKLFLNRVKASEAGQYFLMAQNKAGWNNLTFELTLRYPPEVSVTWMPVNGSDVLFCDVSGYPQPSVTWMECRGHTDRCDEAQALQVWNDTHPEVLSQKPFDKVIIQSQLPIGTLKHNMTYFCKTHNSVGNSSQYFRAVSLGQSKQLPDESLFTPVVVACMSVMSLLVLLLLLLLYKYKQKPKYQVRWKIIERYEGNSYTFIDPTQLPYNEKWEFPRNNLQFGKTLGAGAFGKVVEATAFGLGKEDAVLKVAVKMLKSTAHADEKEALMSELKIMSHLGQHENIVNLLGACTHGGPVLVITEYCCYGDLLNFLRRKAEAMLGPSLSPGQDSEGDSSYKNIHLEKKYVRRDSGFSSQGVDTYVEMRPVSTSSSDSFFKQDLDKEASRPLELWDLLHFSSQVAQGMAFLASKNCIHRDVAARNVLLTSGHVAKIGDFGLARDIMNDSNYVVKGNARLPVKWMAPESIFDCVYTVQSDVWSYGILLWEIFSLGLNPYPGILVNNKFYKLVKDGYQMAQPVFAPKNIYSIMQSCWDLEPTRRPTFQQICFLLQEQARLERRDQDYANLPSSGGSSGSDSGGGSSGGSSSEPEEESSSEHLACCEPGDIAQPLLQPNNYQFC

[16] = molecular target: Serine/threonine-protein kinase mTOR (Homo sapiens, UniProt P42345); assay: Inhibition of FRAP1 (unknown origin)
[17] = molecular target: Megakaryocyte-associated tyrosine-protein kinase (Homo sapiens, UniProt P42679); assay: Inhibition of MATK (unknown origin)
Chain of Megakaryocyte-associated tyrosine-protein kinase (P42679 whole entry): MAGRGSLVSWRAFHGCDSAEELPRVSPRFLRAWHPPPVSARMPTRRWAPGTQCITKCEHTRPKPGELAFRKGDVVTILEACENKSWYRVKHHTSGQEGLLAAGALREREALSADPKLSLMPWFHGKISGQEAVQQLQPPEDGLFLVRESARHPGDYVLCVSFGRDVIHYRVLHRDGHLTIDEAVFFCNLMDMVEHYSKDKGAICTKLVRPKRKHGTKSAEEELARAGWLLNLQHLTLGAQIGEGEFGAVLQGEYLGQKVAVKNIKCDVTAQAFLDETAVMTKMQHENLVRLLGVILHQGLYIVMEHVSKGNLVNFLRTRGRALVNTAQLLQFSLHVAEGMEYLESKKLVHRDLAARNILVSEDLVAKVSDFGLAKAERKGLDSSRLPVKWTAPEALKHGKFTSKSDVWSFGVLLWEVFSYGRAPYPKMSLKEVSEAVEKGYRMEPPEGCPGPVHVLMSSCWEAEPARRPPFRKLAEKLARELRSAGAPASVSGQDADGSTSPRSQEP

[18] = molecular target: Ephrin type-B receptor 4 (Homo sapiens, UniProt P54760); assay: Inhibition of EPHB4 (unknown origin)
Chain of Ephrin type-B receptor 4 (P54760 whole entry): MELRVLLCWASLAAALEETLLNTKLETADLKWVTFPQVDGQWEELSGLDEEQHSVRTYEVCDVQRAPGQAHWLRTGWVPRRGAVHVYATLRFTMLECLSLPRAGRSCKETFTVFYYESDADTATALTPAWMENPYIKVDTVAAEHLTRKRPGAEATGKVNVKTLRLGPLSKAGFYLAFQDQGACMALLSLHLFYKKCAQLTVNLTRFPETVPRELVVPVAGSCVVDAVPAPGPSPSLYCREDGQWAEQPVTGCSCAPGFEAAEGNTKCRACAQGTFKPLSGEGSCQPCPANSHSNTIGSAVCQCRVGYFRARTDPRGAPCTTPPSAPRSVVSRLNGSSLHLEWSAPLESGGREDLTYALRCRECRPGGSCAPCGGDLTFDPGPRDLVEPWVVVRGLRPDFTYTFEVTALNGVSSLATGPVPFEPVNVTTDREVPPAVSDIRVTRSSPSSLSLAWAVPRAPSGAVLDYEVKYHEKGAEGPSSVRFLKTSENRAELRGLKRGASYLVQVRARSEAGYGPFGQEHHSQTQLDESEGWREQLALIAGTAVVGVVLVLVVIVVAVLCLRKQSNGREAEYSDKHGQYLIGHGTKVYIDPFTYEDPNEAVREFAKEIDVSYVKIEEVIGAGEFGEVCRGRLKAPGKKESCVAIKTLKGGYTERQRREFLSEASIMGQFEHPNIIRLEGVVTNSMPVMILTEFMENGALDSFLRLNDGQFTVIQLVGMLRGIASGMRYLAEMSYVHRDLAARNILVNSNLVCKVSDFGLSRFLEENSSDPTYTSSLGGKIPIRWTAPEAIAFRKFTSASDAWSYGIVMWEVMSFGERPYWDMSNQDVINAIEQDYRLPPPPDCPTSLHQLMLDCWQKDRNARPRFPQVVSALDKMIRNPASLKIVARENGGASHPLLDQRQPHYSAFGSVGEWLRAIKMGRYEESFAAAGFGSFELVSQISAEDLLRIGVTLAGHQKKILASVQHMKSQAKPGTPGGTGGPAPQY

[19] = tested on: Mus musculus; assay: Antialzheimer activity in 5XFAD mouse assessed as reduction in plaque formation by measuring average plaque volume in somatosensory cortex at 1200 ppm administered as rodent chow starting from 1.5 months and measured after 4 months by immunolabeling based confocal microscopic analysis; format: functional; conditions: route po, time 2.5 months, 1825 h
[20] = Oral bioavailability in dog at 45 mg/kg administered as single via gavage; format: ADME, organism-based, Canis lupus familiaris; conditions: in vivo
[21] = Effect on C1qa gene expression in 5XFAD mouse cortex at 1200 ppm administered as rodent chow starting from 1.5 months and measured after 7 months by RNA-Seq analysis (reference value: 31.609 to 64.988 RPKM); format: functional; conditions: route po, time 5.5 months, 4015 h
How it was run: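 WT and 5xFAD mice were treated with 1200 ppm PLX5622 chow or control chow from 1.5 to 7 months of age. Brains were microdissected into cortex, hippocampus and thalamus, and RNA was extracted from tissue powder. Whole-transcriptome RNA-Seq libraries were sequenced, with n = 4 per group per region (48 samples).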

COc1ncc(F)cc1CNc1ccc(Cc2c[nH]c3ncc(C)cc23)c(F)n1 [PLX-5622]
IC50 [1]: > 1000 nM
IC50 [2]: > 1000 nM
Activity [3]: inactive
IC50 [4]: > 1000 nM
Activity [5]: 14
Flu intensity [6]: 2.499 a.u.
Activity [7]: 1
IC50 [8]: > 1000 nM
AUC at 4320 h [9]: 57300 ng·h/mL
Flu intensity [10]: 0.77 a.u.
Activity [11]: 10.009 RPKM
half-life [12]: 3.9 h
Activity [13]: 77%
IC50 [14]: > 1000 nM
Activity [15]: 7
IC50 [16]: > 1000 nM
IC50 [17]: > 1000 nM
IC50 [18]: > 1000 nM
Activity [19]: 1533.351 um3
bioavailability [20]: 34%
Activity [21]: 2.8 RPKM
